Most compounds without a hit are left out; they make up all but 3.4% or so of the library.
TAAR1 agonist – human TAAR1 agonists, primary screen, Fluo-8 calcium fluorescence, CHO RD-HGA16 cells; activation, % at 3 µM; AID 624467, 2012; 0.99% of 360,000 active; vehicle wells 0%, saturating PEA agonist 100%; Trace amine-associated receptor 1 (Homo sapiens), Q96RJ0;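 active = activation above the mean activation of all test compounds in the run plus 3 SD, cut at about 38% in these data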
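Assay system: CHO-derived RD-HGA16 cells with stable Gα16 and human TAAR1; timing: 17-24 h seeding, 75 min 37 °C dye, 30 min RT; read-out: % activation from peak over basal fluorescence ratio, DMSO-to-PEA scaled; measured by: kinetic Fluo-8 calcium fluorescence; benchmarks: low control DMSO, high control PEA (EC100); doses: 3 µM single concentration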
M1 PAM – human M1 muscarinic receptor positive allosteric modulators, primary screen, CHO-K1 cells, Fluo-8 calcium fluorescence, 1536-well | Muscarinic acetylcholine receptor M1 (Homo sapiens), P11229 | CHO-K1 hM1, ACh EC20; 0% = ACh EC20, 100% = maximal ACh | activation, % at 3 µM | 0.088% of 360,000 active | AID 588819, 2011; in the data active = activation above about 19%, passing the limit was not always enough
Target sequence (P11229 whole entry, looked up): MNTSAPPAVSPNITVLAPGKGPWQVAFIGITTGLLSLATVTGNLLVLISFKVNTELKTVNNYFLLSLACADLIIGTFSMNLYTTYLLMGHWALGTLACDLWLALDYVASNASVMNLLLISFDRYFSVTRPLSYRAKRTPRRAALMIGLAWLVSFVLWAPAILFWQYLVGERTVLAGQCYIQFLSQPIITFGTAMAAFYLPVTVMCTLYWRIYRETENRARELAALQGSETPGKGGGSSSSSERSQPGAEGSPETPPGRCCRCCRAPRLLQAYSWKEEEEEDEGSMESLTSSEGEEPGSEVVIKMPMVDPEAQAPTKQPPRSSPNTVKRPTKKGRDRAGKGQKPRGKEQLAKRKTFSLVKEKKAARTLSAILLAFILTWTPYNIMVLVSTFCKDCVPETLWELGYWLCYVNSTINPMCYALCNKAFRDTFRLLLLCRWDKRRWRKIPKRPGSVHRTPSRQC
M1 ag – human M1 muscarinic receptor agonists, primary screen, Fluo-8 calcium fluorescence, CHO-K1 cells, HTS; activation, % at 3 µM; Muscarinic acetylcholine receptor M1 (Homo sapiens), P11229; 0.33% of 360,000 active; CHO-K1 hM1, agonist mode; 0% DMSO, 100% acetylcholine EC100;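 active = activation above the run's mean compound activation plus 3 SD, cut at about 16% in these data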;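 note: peak over basal fluorescence ratio within a 140 s kinetic read after compound addition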
TAAR1 antag – human TAAR1 antagonists, primary screen, Fluo-8 calcium fluorescence, CHO RD-HGA16 cells; AID 624466, 2012; 1.5% of 360,000 active; antagonist; inhibition, % at 3 µM; Trace amine-associated receptor 1 (Homo sapiens), Q96RJ0;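 active = inhibition above a per-plate cutoff, the mean inhibition of test compounds on that plate plus 3 SD, cut at about 49% in these data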;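 note: 0% = DMSO plus EC80 beta-PEA response and 100% = DMSO alone without agonist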
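Test system: CHO RD-HGA16 cells bearing hTAAR1 | Reagent: β-PEA, EC80 | Compound dosing: 3 µM, single point | Schedule: Dye loading 75 min at 37 °C, then 30 min room temperature | Signal: Calcium fluorescence with Fluo-8 | Evaluation: Percent inhibition of PEA-evoked calcium signal, max/basal emission ratio | Control set: DMSO-only wells and EC80 β-PEA-stimulated wells | Repeats: Singlicate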
CHRM1 antagonist – human M1 muscarinic receptor antagonists, primary screen, CHO-K1 cells, Fluo-8 calcium fluorescence, 1536-well. 1.3% of 360,000 active. inhibition, % at 3 µM. Muscarinic acetylcholine receptor M1 (Homo sapiens), P11229. CHO-K1 hM1, ACh EC80 antagonist. AID 588852, 2011;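 active = percent inhibition above its own plate's cutoff, namely the mean of that plate's compound wells plus 3 SD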;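 note: peak over basal fluorescence ratio during 140 s after agonist addition; 0% = ACh EC80 plus DMSO and 100% = DMSO alone without agonist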
The depositor's hits bear a star.

For CC(NC(=O)c1cc(COc2ccc3ncccc3c2)on1)c1ccc(F)cc1 (stereo unspecified) the results were TAAR1 agonist 26.0, M1 PAM -12.2, M1 ag 3.0, TAAR1 antag 3.1 and CHRM1 antagonist 34.2*.
For Cc1ccc(CSc2ccc3nnc(-c4cccnc4)n3n2)cc1 the results were TAAR1 agonist 13.3, M1 PAM -3.3, M1 ag -2.0, TAAR1 antag 38.4 and CHRM1 antagonist 11.8.
O=C1N[C@@H](Cc2c[nH]c3ccccc23)COC(=O)[C@@H](Cc2ccc(F)cc2)C/C=C\C[C@H]1CC(=O)N(CCO)Cc1ccccc1 was read as TAAR1 agonist 10.3, M1 PAM 5.0, M1 ag 0.4, TAAR1 antag 54.6* and CHRM1 antagonist 1.4.
`Cc1ccc(S(=O)(=O)NNc2nc3ccccc3nc2C(F)(F)F)cc1` gave TAAR1 agonist 4.3, M1 PAM -0.1, M1 ag 49.9*, TAAR1 antag 3.0 and CHRM1 antagonist -5.5.
COc1ccc(-c2cc(C(=O)NCc3ccc(F)cc3)[nH]n2)c(C)c1 was read as TAAR1 agonist 1.6, M1 PAM -3.7, M1 ag -1.3, TAAR1 antag -14.9 and CHRM1 antagonist -3.5.
`O=C(COC(=O)/C=C/c1ccco1)NCCc1ccccc1` gave TAAR1 agonist 38.9*, M1 PAM 3.5, M1 ag -2.7, TAAR1 antag 46.9 and CHRM1 antagonist -5.7.
For Cc1cccc(N2CCN(C(C(=O)NCc3ccccc3)c3ccc(C(F)(F)F)cc3)CC2)c1C (stereo unspecified) the results were TAAR1 agonist 0.6 and TAAR1 antag -19.4.
O=C(CCNS(=O)(=O)c1ccc(Br)cc1)N1CCN(c2ccccc2O)CC1 was read as TAAR1 agonist 2.2, M1 PAM -2.4, M1 ag -1.6, TAAR1 antag -14.0 and CHRM1 antagonist -5.9.
Cc1c(Br)c([N+](=O)[O-])nn1CCCC(=O)Nc1c(C)n(C)n(-c2ccccc2)c1=O was read as TAAR1 agonist 0.7, M1 PAM -24.3, M1 ag -7.5, TAAR1 antag 3.7 and CHRM1 antagonist 82.2*.
`CCOc1ccc2[nH]c(=O)c(C(c3nnnn3C3CCCCC3)N3CCN(CC)CC3)cc2c1` (stereo unspecified) gave TAAR1 agonist 8.7, M1 PAM -20.3, M1 ag -6.4, TAAR1 antag 2.7 and CHRM1 antagonist 22.1*.
For COc1cc(/C=N/N(C)C)cc(Br)c1O the results were TAAR1 agonist 1.1, M1 PAM 23.0*, M1 ag -0.8, TAAR1 antag -24.6 and CHRM1 antagonist -24.5.
For COc1ccc(OC)c(NC(=O)c2cc(-c3ccc(F)cc3OC(C)C)n[nH]2)c1 the results were TAAR1 agonist 2.6, M1 PAM -8.5, M1 ag -5.4, TAAR1 antag 40.9 and CHRM1 antagonist 8.5.
Screening CC(C)Cc1ccc(C(C)NC(=O)Cc2ccc(S(=O)(=O)N3CCOCC3)s2)cc1 (stereo unspecified) returned TAAR1 agonist 37.5*, M1 PAM -2.5, M1 ag 6.3, TAAR1 antag 44.8 and CHRM1 antagonist 4.9.
Screening COC(=O)C1=C[C@@H](C(=O)OC)C2C3=C(C(=O)C24CCCCC4)[C@H](C)n2c(=O)n(C)c(=O)n2[C@@H]3C1 (stereo partly specified) returned TAAR1 agonist 9.1, M1 PAM 7.3, M1 ag -2.7, TAAR1 antag -2.6 and CHRM1 antagonist -8.0.
For CCCN1CCCCC(NC(=O)OC(C)(C)C)C1=O (stereo unspecified) the results were TAAR1 agonist 1.8 and TAAR1 antag 0.5.
COc1cccc(Nc2nc(C(N)Cc3ccc(Cl)cc3)cs2)n1 (stereo unspecified) was read as TAAR1 agonist 64.5*, M1 PAM 11.0, M1 ag 12.4, TAAR1 antag 55.2* and CHRM1 antagonist -2.0.
O=C(NCCCN1CCOCC1)c1ccccc1N1C(=O)[C@@H]2Cc3c([nH]c4ccccc34)C(c3ccccc3)N2C1=O (stereo partly specified) was read as TAAR1 agonist 3.1, M1 PAM 3.7, M1 ag -5.1, TAAR1 antag -5.0 and CHRM1 antagonist -1.7.
`Cc1c(C(=O)NCCC2=CCCCC2)oc2ccc(S(=O)(=O)N3CCC4(CC3)OCCO4)cc12` gave TAAR1 agonist 21.1, M1 PAM -11.7, M1 ag -0.8, TAAR1 antag 60.2* and CHRM1 antagonist 35.5*.

Bioassay records as filed in PubChem.
